Activity calls are given as the source filed them. No cut-off for these calls is given here.

The test system of data set [1] is Mus musculus. Kind of data set: Reduction in total plasma ceramide level in diet-induced obese C57BL6 mouse administered daily through oral gavage for 28 days measured 2 hrs post last dose relative to lean control. The class given is functional, organism-based. The essentials: (§1)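 DIO mice dosed orally for 28 days, with myriocin as positive control and lean mice as reference. Total and C18:0 plasma ceramides measured 2 h after the final dose.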

Data set [2] has as its system Mus musculus. Kind of data set: Reduction in blood glucose in diet-induced obese C57BL6 mouse at 25 mg/kg, po qd for 4 weeks by oral glucose tolerance test relative to lean control. The class given is functional, organism-based. A digest of the protocol: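 After 4 weeks of oral dosing, DIO mice underwent an oral glucose tolerance test. Insulin and glucose AUC compared with lean mice; trend assessed by ANOVA trend analysis.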

A short description of data set [3]: Toxicity in diet-induced obese C57Bl/6 mouse assessed as decrease in food intake at 10 mg/kg, po qd for 4 weeks. The class given is organism-based. The following applies: in vivo, 672 h. A digest of the protocol: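 Food intake monitored in DIO mice during 4 weeks of daily oral dosing.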
In a further data set the test system is Rattus norvegicus. Nature of the data set: Increase in HDL level in cholic acid/cholesterol-fed Sprague-Dawley rat model of dyslipidemia administered bid through oral gavage measured after 1 week by FPLC analysis relative to vehicle-treated control. Type of data set: functional, organism-based. A digest of the protocol:
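Sprague Dawley rats fed a cholic acid/cholesterol diet for 14 days, then dosed orally BID for 7 days at five dose levels, n=6. Serum ceramides and VLDL and HDL cholesterol compared with vehicle (dose 0). Mean ± SEM; Dunnett's test, p<0.05.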

Data set [4] in a line: Drug uptake in diet-induced obese C57Bl/6 mouse serum at 25 mg/kg, po qd for 4 weeks measured 6 hrs post last dose. Type of data set: ADME, organism-based. The following applies: read-out: Drug uptake. A digest of the protocol:
(§2)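 Male DIO mice dosed orally for 4 weeks. Sacrificed 6 h after the last dose. Compound measured in serum (ng/mL) and liver (ng/g), and the liver:serum ratio calculated.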

A short description of data set [5]: Drug uptake in diet-induced obese C57Bl/6 mouse serum at 0.1 mg/kg, po qd for 4 weeks measured 6 hrs post last dose. The conditions noted are these: read-out: Drug uptake. The class given is ADME, organism-based. The essentials:
as §2

A short description of data set [6]: Ratio of drug uptake in diet-induced obese C57Bl/6 mouse liver to serum at 3 mg/kg, po qd for 4 weeks measured 6 hrs post last dose. The class given is ADME, organism-based. A digest of the protocol:
as §2

Data set [7] deals with Mus musculus. Nature of the data set: Reduction in total liver ceramide level in diet-induced obese C57BL6 mouse at 1 to 60 mg/kg administered daily through oral gavage for 28 days measured 6 hrs post last dose relative to lean control. The class given is functional, organism-based. The essentials: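 Liver total ceramide levels measured in DIO mice after 4 weeks of oral dosing.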

Data set [8] is described as follows: Volume of distribution at steady state in Sprague-Dawley rat at 3 mg/kg,po. The conditions noted are these: in vivo. The class given is ADME, organism-based. The essentials:
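Male Sprague Dawley rats, fasted, single oral dose of 3 mg/kg. A parallel arm received 1 mg/kg IV. Plasma was sampled for pharmacokinetics over 0-24 hr. Steady-state volume of distribution is reported […], in mL/kg.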

In data set [9] the test system is Mus musculus. Nature of the data set: Reduction in plasma C18:0 ceramide level in diet-induced obese C57BL6 mouse at 1 to 60 mg/kg administered daily through oral gavage for 28 days measured 2 hrs post last dose relative to lean control. Type of data set: functional, organism-based. A digest of the protocol: as §1
Data set [10] is described as follows: Cmax in Sprague-Dawley rat at 1 mg/kg, iv. Type of data set: ADME, organism-based. On the set-up: dose 1 mg/kg, route intravenous. The following applies: in vivo. A digest of the protocol: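 Single dose to fasted male Sprague Dawley rats, IV at 1 mg/kg or oral at 3 mg/kg. Plasma levels followed to derive AUC0-24hr, Cmax, half-life, Vdss and oral bioavailability.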

The nature of data set [11]: Dissociation constant, pKa of the compound. Type of data set: physicochemical.

With `CCCCCCC(=O)N1CCc2c(c(-c3ccc(C(C)(C)C(=O)O)cc3)nn2C)C1`, the values for the Activity entry (in the data set with Mus musculus [1]; in data set [3]; in the data set on Rattus norvegicus) were “Dose-dependent effect”, “Non-Toxic” and “Dose-dependent effect”, respectively. Further, the result in the data set on Mus musculus [2], with Mus musculus [7] and in the data set on Mus musculus [9] was Active. Besides, the values for the concentration at 6 h in data set [4] and in data set [5] were 1210 ng/mL and 5 ng/mL, respectively. Besides, the Kp at 6 h in data set [6] worked out at 126. For the same compound, the Vdss in data set [8] was 126000 mL/kg. Further, in [10], the concentration peaked (Cmax) at 756 ng/mL. The same compound had a pKa in data set [11] of 4.19.

As a reminder, the Kp is tissue or fluid exposure divided by exposure in the circulation. By Cmax is commonly meant the peak of the concentration-time curve. As usually defined, the pKa is the pH at which an ionisable group is half protonated. The low end stands for a stronger acid or weaker base, the high end for a weaker acid or stronger base.

The record behind these values is ChEMBL document CHEMBL4477201, “Imidazopyridine and Pyrazolopiperidine Derivatives as Novel Inhibitors of Serine Palmitoyl Transferase” (J Med Chem, 2016).
